For series [1], the target named is T1, Amyloid-beta precursor protein (Homo sapiens, UniProt P05067). Put plainly: Inhibition of Cu2+-induced amyloid beta (1 to 42) (unknown origin) aggregation at 25 uM after 24 hrs by thioflavin-T fluorescence method. Summed up: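 Aβ1-42 (25 µM final) mixed with Cu2+ (25 µM final) in HEPES (20 mM, pH 6.60, 150 mM NaCl), with or without compound (25 µM final), and incubated at 37 °C for 24 h. 5 µM ThT in glycine-NaOH pH 8.50 then added and fluorescence read at ex 446/em 490 nm. Percent inhibition calculated from background-subtracted signal. Run in triplicate.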

Series [2] has as its target T2, Amine oxidase [flavin-containing] B (Homo sapiens, UniProt P27338).
T2 sequence (P27338 whole entry): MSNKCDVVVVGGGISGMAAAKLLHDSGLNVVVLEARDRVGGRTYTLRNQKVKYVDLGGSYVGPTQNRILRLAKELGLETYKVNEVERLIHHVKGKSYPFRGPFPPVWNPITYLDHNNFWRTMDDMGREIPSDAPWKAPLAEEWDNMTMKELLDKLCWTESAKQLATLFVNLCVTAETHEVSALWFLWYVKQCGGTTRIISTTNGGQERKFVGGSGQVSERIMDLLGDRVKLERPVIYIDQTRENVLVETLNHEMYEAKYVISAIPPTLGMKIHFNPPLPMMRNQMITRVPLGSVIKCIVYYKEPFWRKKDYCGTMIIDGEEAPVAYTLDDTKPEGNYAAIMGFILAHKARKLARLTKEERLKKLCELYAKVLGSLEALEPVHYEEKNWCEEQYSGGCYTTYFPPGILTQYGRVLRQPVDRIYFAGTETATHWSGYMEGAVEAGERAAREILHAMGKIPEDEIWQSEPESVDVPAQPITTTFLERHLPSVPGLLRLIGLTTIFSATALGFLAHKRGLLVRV
Put plainly: Inhibition of human recombinant MAO-B at 10 uM using kynuramine as substrate after 30 mins by fluorescence spectrophotometry. The following applies: 0.5 h. Summed up:
(§1)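 Recombinant human MAO-A or MAO-B (7.5 µg/mL) in 100 mM potassium phosphate with 20.2 mM KCl, pH 7.40. Kynuramine substrate at 45 µM (MAO-A) or 30 µM (MAO-B); DMSO below 4%. Incubated 37 °C for 30 min, stopped with 2N NaOH. 4-Hydroxyquinoline fluorescence read at ex 310/em 400 nm against a calibration curve. Single-concentration screen at 10 µM, in triplicate.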

Series [3] concerns the target T3, Amine oxidase [flavin-containing] A (Homo sapiens, UniProt P21397).
T3 sequence (P21397 whole entry): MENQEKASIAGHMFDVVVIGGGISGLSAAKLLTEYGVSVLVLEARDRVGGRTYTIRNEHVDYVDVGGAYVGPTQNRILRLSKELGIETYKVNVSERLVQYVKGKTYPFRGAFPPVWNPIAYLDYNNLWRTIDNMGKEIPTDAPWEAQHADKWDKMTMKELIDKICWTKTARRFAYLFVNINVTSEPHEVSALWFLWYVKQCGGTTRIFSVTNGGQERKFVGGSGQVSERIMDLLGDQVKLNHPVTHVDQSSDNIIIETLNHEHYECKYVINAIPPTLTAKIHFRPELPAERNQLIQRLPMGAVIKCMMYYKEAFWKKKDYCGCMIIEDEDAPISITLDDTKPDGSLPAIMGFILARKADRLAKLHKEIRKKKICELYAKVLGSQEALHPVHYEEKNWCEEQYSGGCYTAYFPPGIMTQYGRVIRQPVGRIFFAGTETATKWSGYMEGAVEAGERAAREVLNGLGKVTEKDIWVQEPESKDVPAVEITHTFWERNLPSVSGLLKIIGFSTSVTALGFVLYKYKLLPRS
Put plainly: Inhibition of human recombinant MAO-A at 10 uM using kynuramine as substrate after 30 mins by fluorescence spectrophotometry. The note with it: 0.5 h. Summed up:
as §1

Series [4] has as its target T1, Amyloid-beta precursor protein. Put plainly: Inhibition of self-induced amyloid beta (1 to 42) (unknown origin) aggregation at 25 uM after 24 hrs by thioflavin-T fluorescence method. Summed up:
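HFIP-pretreated Aβ1-42 (25 µM final) incubated with compound (25 µM final) in 50 mM phosphate buffer pH 7.40 at 37 °C for 24 h. ThT (5 µM in 50 mM glycine-NaOH, pH 8.5) then added and fluorescence read at ex 446/em 490 nm. Background-subtracted inhibition = (1−IFi/IFc)×100. Run in triplicate.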

Series [5] is described as follows: Antioxidant activity assessed as AAPH free radical scavenging activity measured as trolox equivalent at 5 uM preincubated for 15 mins followed by AAPH addition measured every min for 90 mins by fluorescence assay. The class given is physicochemical. The following applies: 1.5 h. Summed up:
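ORAC-FL in 75 mM phosphate buffer pH 7.40. Sample plus fluorescein (150 nM final) pre-incubated 15 min at 37 °C, then AAPH added (12 mM final). Fluorescence read every minute for 90 min (ex 485/em 535 nm). Net AUC (blank-subtracted) converted to Trolox equivalents using a Trolox standard curve (1-8 µM). Samples tested at 1-10 µM, in duplicate, with at least three independent assays.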

For a further series, the species on record is Homo sapiens. Put plainly: Selectivity ratio of IC50 for human recombinant MAO-A to IC50 for human recombinant MAO-B.
For series [6], the target named is T2, Amine oxidase [flavin-containing] B. Put plainly: Inhibition of human recombinant MAO-B using kynuramine as substrate after 30 mins by fluorescence spectrophotometry.
Series [7] concerns the target T3, Amine oxidase [flavin-containing] A. Put plainly: Inhibition of human recombinant MAO-A using kynuramine as substrate after 30 mins by fluorescence spectrophotometry.
Series [8] can be described thus: Metal chelating activity assessed as mole fraction of compound required to show 1:1 stoichiometry for Cu2+-compound complex at 37.5 uM after 30 mins by UV-visual spectrometry. It is filed as physicochemical. The note with it: 0.5 h. The method, boiled down: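 Molar-ratio titration of compound in methanol (37.5 µM final) with CuCl2 (3.75-150 µM final). UV spectra corrected by subtracting CuCl2 and compound at matching concentrations. Absorbance at 498 or 488 nm plotted against mole fraction; stoichiometry taken from the intersection of the fitted lines.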

Series [9] can be described thus: Metal chelating activity assessed as compound-aluminium complex formation at 37.5 uM after 30 mins by UV-visual spectrometry. The class given is physicochemical. The following applies: 0.5 h. Summed up:
(§2)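 UV absorption spectra (200-600 nm) recorded for compound alone or with CuCl2, ZnCl2, AlCl3 or FeSO4 after 30 min incubation at room temperature.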

The nature of series [10]: Metal chelating activity assessed as compound-iron complex formation at 37.5 uM after 30 mins by UV-visual spectrometry. The class given is physicochemical. The following applies: 0.5 h. The method, boiled down: as §2
The nature of series [11]: Metal chelating activity assessed as compound-copper complex formation at 37.5 uM after 30 mins by UV-visual spectrometry. The following applies: 0.5 h. The class given is physicochemical. The method, boiled down: as §2
The nature of series [12]: Metal chelating activity assessed as compound-zinc complex formation at 37.5 uM after 30 mins by UV-visual spectrometry. It is filed as physicochemical. The note with it: 0.5 h. Summed up:
as §2

A short description of series [13]: Permeability of the compound at 100 ug/ml after 18 hrs by PAMPA-BBB assay. In general terms: PAMPA measures passive passage across an artificial lipid membrane.
Series [14] deals with T1, Amyloid-beta precursor protein. Put plainly: Displacement of [125I]-2-[(4-Aminophenyl)methylene]-5-iodo-3(2H)-benzofuranone from amyloid beta (1 to 42) (unknown origin) after 3 hrs by gamma counting method. (Displacement assays read how much labelled ligand stays bound in the presence of the test substance.)

Some results are limits rather than exact numbers.

T1 sequence (P05067 whole entry): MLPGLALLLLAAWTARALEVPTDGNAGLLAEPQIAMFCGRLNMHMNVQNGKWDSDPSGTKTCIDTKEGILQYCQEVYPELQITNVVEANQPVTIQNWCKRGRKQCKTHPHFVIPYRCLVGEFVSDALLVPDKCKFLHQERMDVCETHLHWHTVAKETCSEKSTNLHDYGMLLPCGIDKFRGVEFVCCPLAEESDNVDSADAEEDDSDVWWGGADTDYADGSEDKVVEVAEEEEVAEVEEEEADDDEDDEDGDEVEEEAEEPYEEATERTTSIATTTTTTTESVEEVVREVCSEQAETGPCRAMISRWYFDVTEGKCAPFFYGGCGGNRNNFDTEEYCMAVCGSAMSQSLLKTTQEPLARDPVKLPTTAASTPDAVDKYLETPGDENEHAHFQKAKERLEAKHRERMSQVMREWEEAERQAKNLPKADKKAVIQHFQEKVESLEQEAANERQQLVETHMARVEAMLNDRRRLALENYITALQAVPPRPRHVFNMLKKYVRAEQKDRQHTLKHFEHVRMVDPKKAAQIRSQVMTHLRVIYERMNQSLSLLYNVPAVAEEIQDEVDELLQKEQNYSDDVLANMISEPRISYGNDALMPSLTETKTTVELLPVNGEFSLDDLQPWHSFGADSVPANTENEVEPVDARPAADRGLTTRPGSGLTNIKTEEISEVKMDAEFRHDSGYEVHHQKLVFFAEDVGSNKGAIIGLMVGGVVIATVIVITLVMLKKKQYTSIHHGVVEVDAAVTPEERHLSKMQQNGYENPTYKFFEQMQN

One may read the inhibition as the share of the control response that was lost under treatment. On to `CN(C)c1ccccc1/C=C1\Oc2cc(O)cc(O)c2C1=O`, for which the inhibition in series [1] stood at 90.1%; in series [4], 98.2%. In addition, the inhibition at 10 µM in [2] came out at 0.88%; in [3], 13.5%. In addition, the Activity in series [5] amounted to 2.91 equiv.
Broadly, the IC50 is the concentration that gives 50% inhibition. Consider `O=C1/C(=C/c2ccc(N3CCOCC3)cc2)Oc2cc(O)cc(O)c21`, for which the Ratio IC50 in the series filed under Homo sapiens amounted to 3.18. Besides, the inhibition is 50.1% in series [1] and 80.7% in [4]. The IC50 in series [6] was 0.34 µM; in series [7], 1.08 µM. The Activity in [5] stood at 2.5 equiv.
`CCN(CC)c1ccc(/C=C2\Oc3cc(O)cc(O)c3C2=O)cc1`: the Ratio IC50 in the series listed under Homo sapiens is 0.344. The inhibition in series [1] amounted to 88.9%; in series [4] it was 91.7%. For the same compound, the IC50 came to 0.334 µM in [6] and 0.115 µM in series [7]. The Activity in series [5] was 2.04 equiv.
With `O=C1/C(=C/c2ccc(N3CCCC3)cc2)Oc2cc(O)cc(O)c21`, the Ratio IC50 in the series filed under Homo sapiens is 1.17. In addition, the values for the inhibition in [1] and in series [4] were 84.8% and 99.8%, respectively. The values for the IC50 in [6] and in series [7] were 0.391 µM and 0.457 µM, respectively. In addition, the Activity in series [5] stood at 1.56 equiv.
Consider `CCN(C)c1ccc(/C=C2\Oc3cc(O)cc(O)c3C2=O)cc1`, for which, in the series listed under Homo sapiens, the Ratio IC50 was determined as 0.035. Moreover, the results for the inhibition in [1] and in [4] were 86.6% and 95.3%, respectively. Further, the results for the IC50 in series [6] and in series [7] were 0.808 µM and 0.0279 µM, respectively. The Activity in [5] worked out at 1.97 equiv.
In general, Papp refers to the rate of passage across a membrane or cell layer, normalised by area and donor concentration. Read a high Papp as ready permeation. Regarding `COc1cc(O)c2c(c1)O/C(=C\c1ccc(N3CCCCC3)cc1)C2=O`, the Activity was 1.11 molar ratio in series [8]; “Active” in series [9]; “Not Active” in [10]; “Active” in series [11]; “Active” in series [12]; 1 equiv in series [5]. The Ratio IC50 in the series listed under Homo sapiens is above 44.2. Further, the inhibition in [1] is 46%; in [4], 40.3%. Moreover, the inhibition at 10 µM in [3] amounted to 18.3%. Moreover, the IC50 in series [6] worked out at 0.226 µM. The Papp at 18 h, 100 ug/ml in [13] turned out to be 7.24 ×10⁻⁶ cm/s.
Take `CN(C)c1ccc(/C=C2\Oc3cc(N(C)C)cc(O)c3C2=O)cc1`: the results for the inhibition in [1] and in [4] were 71.6% and 22.3%, respectively. For the same compound, the inhibition at 10 µM in [2] is 13.5%; in series [3], 16.8%. In series [5], the Activity turned out to be 2.43 equiv.
Take `CN(C)c1ccc(/C=C2\Oc3cc(O)cc(O)c3C2=O)cc1`: in the series listed under Homo sapiens, the Ratio IC50 was 0.039. Moreover, the inhibition in [1] turned out to be 61.4%; in series [4], 97.4%. In addition, the concentration for half-maximal inhibition (IC50) amounted to 5.94 µM in series [6] and 0.233 µM in series [7]. The Activity in series [5] is given as 2.9 equiv.
As to `CN(C)c1ccc(CC2Oc3cc(O)cc(O)c3C2=O)cc1` (stereo not drawn), the results for the inhibition in [1] and in [4] were 40.5% and 42.7%, respectively. The inhibition at 10 µM in series [2] is 27.2%; in series [3], 23.5%. Further, in series [5], the Activity came to 3.07 equiv.
Consider `COc1cc(O)c2c(c1)O/C(=C\c1ccc(N(C)C)cc1)C2=O`, for which the Ratio IC50 in the series listed under Homo sapiens was above 14.2. The inhibition in series [1] came out at 75.7%; in series [4], 53.7%. Besides, in series [3], the inhibition at 10 µM came to 20.7%. Also, in series [6], the IC50 was 0.703 µM. In addition, the Activity in series [5] stood at 1.62 equiv.
For orientation: Ki means a dissociation constant, usually derived from enzyme kinetics or from competition with a known ligand. A low value points to higher affinity. For `CN(C)c1ccc(/C=C2\Oc3ccc([125I])cc3C2=O)cc1`, the Ki in [14] turned out to be 0.00682 µM.
Turning to `O=C1/C(=C/c2ccc(N3CCCCC3)cc2)Oc2cc(O)cc(O)c21`, the Activity in series [8] was 0.95 molar ratio; in series [9] it was “Active”; in series [10], “Not Active”; in series [11] it was “Active”; in series [12] it was “Active”; in series [5] it was 1.9 equiv. In the series listed under Homo sapiens, the Ratio IC50 was found to be 0.69. Besides, the inhibition is 84% in [1] and 99.2% in series [4]. The IC50 in series [6] was 0.393 µM; in series [7], 0.271 µM. Moreover, the Papp at 18 h, 100 ug/ml in series [13] came to 6.68 ×10⁻⁶ cm/s.
For `COc1cc(O)c2c(c1)O/C(=C\c1ccc(N3CCOCC3)cc1)C2=O`, the Ratio IC50 in the series listed under Homo sapiens was above 6.67. Further, the inhibition is 47.5% in series [1] and 44.1% in series [4]. Moreover, the inhibition at 10 µM in [3] was 18.4%. The IC50 in series [6] is 1.5 µM. The Activity in [5] amounted to 1.66 equiv.
For `O=C1c2c(O)cc(O)cc2OC1Cc1ccc(N2CCOCC2)cc1` (stereo not drawn), the inhibition in [1] amounted to 20.9%; in [4] it was 38%. The inhibition at 10 µM was 8.7% in series [2] and 13.9% in series [3]. Moreover, in series [5], the Activity is 3.56 equiv.
In the case of `CN1CCN(c2ccc(/C=C3\Oc4cc(O)cc(O)c4C3=O)cc2)CC1`, in the series filed under Homo sapiens, the Ratio IC50 is above 0.926. Further, the inhibition was 52% in series [1] and 77.7% in series [4]. The inhibition at 10 µM in series [3] amounted to 15.8%. Further, the half-inhibitory concentration (IC50) in [6] amounted to 10.8 µM. Also, the Activity in [5] is recorded as 2.5 equiv.
